# In ChEMBL document CHEMBL1139506, “Effect on K(ATP) channel activation properties and tissue selectivity of the nature of the substituent in the 7- and the 3-position of 4H-1,2,4-benzothiadiazine 1,1-dioxides” (J Med Chem, 2005):
# Tests used:
# [1] = species on record: Rattus norvegicus; assay: Concentration required for relaxation of the 30 mM KCl-induced contraction of rat aortic rings (n=4); format: functional; details: Aorta, read-out: ED50 (the source's name)
# Outline: (§1)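 Endothelium-denuded transverse aortic rings (3-4 mm) from fed Wistar rats (180-200 g); isometric tension by force transducer. After 60 min equilibration, contracted with 30 mM KCl; at stable tension, drug added cumulatively until maximal relaxation or up to 0.3 mM. Relaxation expressed as % of KCl contraction; ED50 (50% inhibition of KCl plateau) from dose curves; mean ± SEM (n).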
# [2] = species on record: Rattus norvegicus; assay: Effect on insulin secretion from rat pancreatic islets at 10 uM concentration (n=22); format: functional
# Outline: (§2)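 Islets isolated by collagenase from fed Wistar rats (180-220 g); groups of 10 preincubated 30 min, 37 °C, in bicarbonate salt medium with 2.8 mM glucose, 0.5% dialyzed albumin, O2/CO2 95:5. Then incubated 90 min, 37 °C, with 16.7 mM glucose plus drug. Insulin measured by radioimmunoassay against rat insulin standard; expressed as % of drug-free 16.7 mM glucose control; mean ± SEM (n).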
# [3] = species on record: Rattus norvegicus; assay: Effect on insulin secretion from rat pancreatic islets at 50 uM concentration (n=14); format: functional; outline: as §2
# [4] = species on record: Rattus norvegicus; assay: Effect on insulin secretion from rat pancreatic islets at 50 uM concentration (n=15); format: functional; outline: as §2
# [5] = Ionization constant was determined; format: physicochemical
# Outline: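 Ionization constant found by UV spectroscopy in aqueous buffers spanning pH 5 to 12; pKa calculated with the Debye-Hückel equation at the absorbance maximum of the basic form.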
# [6] = species on record: Rattus norvegicus; assay: ED50/IC50 ratio was determined; format: functional
# [7] = species on record: Rattus norvegicus; assay: Concentration required for 50% inhibition of insulin release in rat pancreatic B-cells; format: functional, cell-based
# [8] = species on record: Rattus norvegicus; assay: Effect on insulin secretion from rat pancreatic islets at 10 uM concentration (n=16); format: functional; outline: as §2
# [9] = species on record: Rattus norvegicus; assay: Effect on insulin secretion from rat pancreatic islets at 1 uM concentration (n=15); format: functional; outline: as §2
# [10] = species on record: Rattus norvegicus; assay: Concentration giving 50% relaxation of the 30 mM KCl-induced contraction of rat aortic rings (n=6); format: functional; details: Aorta, read-out: ED50 (the source's name); outline: as §1
# [11] = species on record: Rattus norvegicus; assay: Effect on insulin secretion from rat pancreatic islets at 10 uM concentration (n=13); format: functional; outline: as §2
# [12] = species on record: Rattus norvegicus; assay: Effect on insulin secretion from rat pancreatic islets at 50 uM concentration (n=13); format: functional; outline: as §2
# [13] = species on record: Rattus norvegicus; assay: Effect on insulin secretion from rat pancreatic islets at 1 uM concentration (n=14); format: functional; outline: as §2
# [14] = species on record: Rattus norvegicus; assay: Effect on insulin secretion from rat pancreatic islets at 10 uM concentration (n=37); format: functional
# [15] = species on record: Rattus norvegicus; assay: Effect on insulin secretion from rat pancreatic islets at 10 uM concentration (n=32); format: functional
# [16] = species on record: Rattus norvegicus; assay: Effect on insulin secretion from rat pancreatic islets at 50 uM concentration (n=35); format: functional
# [17] = species on record: Rattus norvegicus; assay: Effect on insulin secretion from rat pancreatic islets at 1 uM concentration (n=31); format: functional
# [18] = species on record: Rattus norvegicus; assay: Concentration giving 50% relaxation of the 30 mM KCl-induced contraction of rat aortic rings (n=11); details: Aorta, read-out: ED50
# [19] = species on record: Rattus norvegicus; assay: Effect on insulin secretion from rat pancreatic islets at 50 uM concentration (n=16); format: functional; outline: as §2
# [20] = species on record: Rattus norvegicus; assay: Effect on insulin secretion from rat pancreatic islets at 10 uM concentration (n=14); format: functional; outline: as §2
# [21] = species on record: Rattus norvegicus; assay: Effect on insulin secretion from rat pancreatic islets at 50 uM concentration (n=12); format: functional; outline: as §2
# [22] = species on record: Rattus norvegicus; assay: Effect on insulin secretion from rat pancreatic islets at 1 uM concentration (n=16); format: functional; outline: as §2
# [23] = species on record: Rattus norvegicus; assay: Effect on insulin secretion from rat pancreatic islets at 10 uM concentration (n=24); format: functional; outline: as §2
# [24] = species on record: Rattus norvegicus; assay: Effect on insulin secretion from rat pancreatic islets at 50 uM concentration (n=11); format: functional; outline: as §2
# [25] = species on record: Rattus norvegicus; assay: Effect on insulin secretion from rat pancreatic islets at 1 uM concentration (n=23); format: functional; outline: as §2
# [26] = species on record: Rattus norvegicus; assay: Concentration giving 50% relaxation of the 30 mM KCl-induced contraction of rat aortic rings (n=5); format: functional; details: Aorta, read-out: ED50 (the source's name); outline: as §1
# [27] = species on record: Rattus norvegicus; assay: Effect on insulin secretion from rat pancreatic islets at 1 uM concentration (n=20); format: functional; outline: as §2
# [28] = species on record: Rattus norvegicus; assay: Concentration giving 50% relaxation of the 30 mM KCl-induced contraction of rat aortic rings (n=3); format: functional; details: Aorta, read-out: ED50 (the source's name); outline: as §1
# [29] = species on record: Rattus norvegicus; assay: Effect on insulin secretion from rat pancreatic islets at 10 uM concentration (n=15); format: functional; outline: as §2
# [30] = species on record: Rattus norvegicus; assay: Effect on insulin secretion from rat pancreatic islets at 10 uM concentration (n=12); format: functional; outline: as §2
# [31] = species on record: Rattus norvegicus; assay: Effect on insulin secretion from rat pancreatic islets at 50 uM concentration (n=18); format: functional; outline: as §2
structure (smiles),measurement,setting,value
CCCNC1=NS(=O)(=O)c2cc(C(F)(F)F)ccc2N1,EC50,[1],2.9 µM
same,Residual insulin release,[2],77.9%
same,Residual insulin release,[3],52%
CCC(C)NC1=NS(=O)(=O)c2cc(C(F)(F)F)ccc2N1 (stereo not given),EC50,[1],8.9 µM
same,Residual insulin release,[2],76.1%
same,Residual insulin release,[4],28.6%
CC(C)NC1=NS(=O)(=O)c2ccccc2N1,pKa,[5],9.98
same,Ratio,[6],>79
same,EC50,[1],> 300 µM
same,IC50,[7],3.8 µM
same,Residual insulin release,[8],34.9%
same,Residual insulin release,[9],73.7%
CC(C)NC1=NS(=O)(=O)c2cc(C(F)(F)F)ccc2N1,pKa,[5],8.96
same,Ratio,[6],7.7
same,EC50,[10],13.1 µM
same,IC50,[7],1.7 µM
same,Residual insulin release,[11],7.4%
same,Residual insulin release,[12],7.1%
same,Residual insulin release,[13],71.5%
CC(C)NC1=NS(=O)(=O)c2cc([N+](=O)[O-])ccc2N1,pKa,[5],7.91
same,EC50,[1],23.1 µM
same,Residual insulin release,[14],64%
same,Residual insulin release,[3],4.8%
CC(C)NC1=NS(=O)(=O)c2cc(Cl)ccc2N1,Ratio,[6],52
same,EC50,[10],36.3 µM
same,IC50,[7],0.7 µM
same,Residual insulin release,[15],4.9%
same,Residual insulin release,[16],5.7%
same,Residual insulin release,[17],36.2%
CC1=Nc2ccc(Cl)cc2S(=O)(=O)N1 [DIAZOXIDE],Ratio,[6],1
same,EC50,[18],22.4 µM
same,IC50,[7],22.6 µM
same,Residual insulin release,[8],73.9%
same,Residual insulin release,[19],26.7%
same,Residual insulin release,[9],87.5%
CCCNC1=NS(=O)(=O)c2cc(OC)ccc2N1,Ratio,[6],>34
same,EC50,[1],> 300 µM
same,IC50,[7],8.9 µM
same,Residual insulin release,[20],47.4%
same,Residual insulin release,[21],6.3%
same,Residual insulin release,[22],101.7%
Cc1ccc2c(c1)S(=O)(=O)NC(NC1CCC1)=N2,Ratio,[6],10
same,EC50,[1],58.4 µM
same,IC50,[7],5.6 µM
same,Residual insulin release,[23],19.7%
same,Residual insulin release,[24],3.7%
same,Residual insulin release,[25],99.5%
CC(C)NC1=NS(=O)(=O)c2cc(N)ccc2N1,pKa,[5],10.5
same,EC50,[1],> 300 µM
same,Residual insulin release,[4],85.8%
CC(=O)Nc1ccc2c(c1)S(=O)(=O)N=C(NC(C)C)N2,pKa,[5],9.8
same,EC50,[1],> 300 µM
same,Residual insulin release,[19],89.3%
COc1ccc2c(c1)S(=O)(=O)NC(NC(C)C)=N2,pKa,[5],10.1
same,Ratio,[6],74
same,EC50,[26],274 µM
same,IC50,[7],3.7 µM
same,Residual insulin release,[23],8.5%
same,Residual insulin release,[21],4.4%
same,Residual insulin release,[27],67.6%
CCCCCc1ccc2c(c1)S(=O)(=O)NC(NCC)=N2,EC50,[1],6.6 µM
same,Residual insulin release,[8],104%
Cc1ccc2c(c1)S(=O)(=O)N=C(NC(C)C)N2,pKa,[5],10.2
same,Ratio,[6],100
same,EC50,[28],200 µM
same,IC50,[7],2 µM
same,Residual insulin release,[20],8.5%
same,Residual insulin release,[12],3.5%
same,Residual insulin release,[9],71.3%
CCCNC1=NS(=O)(=O)c2cc(C(=O)O)ccc2N1,EC50,[1],> 300 µM
same,Residual insulin release,[29],97.6%
same,Residual insulin release,[4],95.3%
CCC(C)NC1=NS(=O)(=O)c2cc(S(C)(=O)=O)ccc2N1 (stereo not given),EC50,[1],126 µM
same,Residual insulin release,[8],97.2%
CCNC1=NS(=O)(=O)c2ccccc2N1,EC50,[1],> 300 µM
same,Residual insulin release,[30],25.8%
same,Residual insulin release,[25],77.4%
CCCCCc1ccc2c(c1)S(=O)(=O)NC(NC(C)C)=N2,EC50,[1],20.1 µM
same,Residual insulin release,[8],106%
CCC(C)NC1=NS(=O)(=O)c2cc([N+](=O)[O-])ccc2N1 (stereo not given),EC50,[1],6.1 µM
same,Residual insulin release,[31],63.3%
CCCCCc1ccc2c(c1)S(=O)(=O)NC(NC1CCC1)=N2,EC50,[1],> 30 µM
same,Residual insulin release,[29],95.3%
O=[N+]([O-])c1ccc2c(c1)S(=O)(=O)NC(NC1CCC1)=N2,EC50,[1],13.8 µM
same,Residual insulin release,[12],59.6%
